Data reported in ChEMBL document CHEMBL3352600, “Structure-Based Design of Reactive Nucleosides for Site-Specific Modification of the A2A Adenosine Receptor” (ACS Med Chem Lett, 2014).

Legend:
Adenosine receptor A2a [1] = target: T1, Adenosine receptor A2a (Homo sapiens, UniProt P29274); assay: Displacement of [3H]2-[p-(2-carboxyethyl)phenyl-ethylamino]-5'-N-ethylcarboxamidoadenosine from human adenosine A2a receptor expressed in HEK293 cells; assay type: cell-based
Target sequence in this assay (P29274 whole entry): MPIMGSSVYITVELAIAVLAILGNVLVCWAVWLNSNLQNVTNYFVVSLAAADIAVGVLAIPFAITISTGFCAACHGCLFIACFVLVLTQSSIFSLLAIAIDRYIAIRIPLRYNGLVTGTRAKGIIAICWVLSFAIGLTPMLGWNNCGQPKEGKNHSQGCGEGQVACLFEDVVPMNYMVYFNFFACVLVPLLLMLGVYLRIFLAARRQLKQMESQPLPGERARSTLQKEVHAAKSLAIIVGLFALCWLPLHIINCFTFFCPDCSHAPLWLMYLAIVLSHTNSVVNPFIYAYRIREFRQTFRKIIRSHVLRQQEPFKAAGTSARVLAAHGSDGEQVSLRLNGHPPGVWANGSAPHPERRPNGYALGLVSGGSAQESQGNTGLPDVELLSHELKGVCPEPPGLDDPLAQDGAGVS

[2] = target: T2, Adenosine receptor A1 (Homo sapiens) (UniProt P30542); assay: Displacement of [3H]R-PIA from human adenosine A1 receptor expressed in CHO cells at 10 uM; assay type: cell-based
T2 sequence (whole entry): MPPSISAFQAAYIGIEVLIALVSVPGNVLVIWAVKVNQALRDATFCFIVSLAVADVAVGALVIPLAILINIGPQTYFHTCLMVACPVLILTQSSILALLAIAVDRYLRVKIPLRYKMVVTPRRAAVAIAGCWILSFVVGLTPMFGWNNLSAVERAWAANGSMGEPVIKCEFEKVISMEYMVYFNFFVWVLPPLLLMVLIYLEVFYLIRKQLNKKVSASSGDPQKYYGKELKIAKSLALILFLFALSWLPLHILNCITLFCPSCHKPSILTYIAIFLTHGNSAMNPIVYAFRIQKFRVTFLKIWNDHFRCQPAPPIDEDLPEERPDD
In short: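 Single-point test at 10 μM on membranes of CHO cells stably expressing human A1 receptor, read as percent inhibition of [3H]R-PIA agonist binding. Nonspecific binding was defined with 10 μM NECA.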

Adenosine receptor A3 = target: T3, Adenosine receptor A3 (Homo sapiens, UniProt P0DMS8); assay: Displacement of [125I]I-AB-MECA from human adenosine A3 receptor expressed in CHO cells; assay type: cell-based
T3 sequence (P0DMS8 whole entry): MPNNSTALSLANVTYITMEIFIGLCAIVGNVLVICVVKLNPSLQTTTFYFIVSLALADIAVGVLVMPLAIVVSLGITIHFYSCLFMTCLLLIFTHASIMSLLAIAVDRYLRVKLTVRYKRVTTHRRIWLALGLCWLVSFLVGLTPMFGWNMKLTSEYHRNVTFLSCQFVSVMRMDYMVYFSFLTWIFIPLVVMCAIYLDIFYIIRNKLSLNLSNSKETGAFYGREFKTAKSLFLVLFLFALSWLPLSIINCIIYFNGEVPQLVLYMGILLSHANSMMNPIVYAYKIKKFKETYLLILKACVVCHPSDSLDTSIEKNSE

Adenosine receptor A2a [3] = target: T1, Adenosine receptor A2a; assay: Displacement of [3H]4-[2-[7-amino-2-(2-furyl)-1,2,4-triazolo[1,5-a][1,3,5]triazin-5-yl-amino]ethylphenol from human adenosine A2a receptor expressed in HEK293 cells assessed as radioligand binding at 1 uM preincubated for 30 mins; assay type: cell-based
In short: (§1)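 Membranes of HEK293 cells stably expressing human A2A receptor were preincubated with compound (1 μM, 30 min). Membranes were then washed by repeated centrifugation cycles. Residual specific binding was measured with agonist [3H]CGS21680 (10 nM) or antagonist [3H]7 (1.0 nM) and expressed as percent binding remaining.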
Target sequence in this assay (P29274 whole entry): as the sequence (P29274 whole entry) above

Homo sapiens [4] = species: Homo sapiens; assay: Selectivity ratio of Ki for human adenosine A3 receptor to Ki for human adenosine A2A receptor
Homo sapiens [5] = species: Homo sapiens; assay: Selectivity ratio of Ki for human adenosine A1 receptor to Ki for human adenosine A2A receptor
Adenosine receptor A2a [6] = target: T1, Adenosine receptor A2a; assay: Agonist activity at human adenosine A2a receptor expressed in CHO cells assessed as stimulation of cAMP formation after 24 hrs; assay type: functional, cell-based
Target sequence in this assay (P29274 whole entry): as the sequence (P29274 whole entry) above

Adenosine receptor A2a [7] = target: T1, Adenosine receptor A2a; assay: Displacement of [3H]4-[2-[7-amino-2-(2-furyl)-1,2,4-triazolo[1,5-a][1,3,5]triazin-5-yl-amino]ethylphenol from wild type human adenosine A2a receptor expressed in COS-7 cells assessed as radioligand Kd compound preincubated for 30 mins
Target sequence in this assay (P29274 whole entry): as the sequence (P29274 whole entry) above

Adenosine receptor A2a [8] = target: T1, Adenosine receptor A2a; assay: Displacement of [3H]4-[2-[7-amino-2-(2-furyl)-1,2,4-triazolo[1,5-a][1,3,5]triazin-5-yl-amino]ethylphenol from human adenosine A2a receptor K153A mutant expressed in COS-7 cells assessed as radioligand Bmax per mg of protein compound preincubated for 30 mins
Target sequence in this assay (P29274 whole entry, looked up): as the sequence (P29274 whole entry) above

Adenosine receptor A1 = target: T4, Adenosine receptor A1 (Homo sapiens, UniProt P30542); assay: Displacement of [3H]R-PIA from human adenosine A1 receptor expressed in CHO cells; assay type: cell-based
T4 sequence (P30542 whole entry): T2 sequence (whole entry)

Adenosine receptor A2a [9] = target: T1, Adenosine receptor A2a; assay: Displacement of [3H]4-[2-[7-amino-2-(2-furyl)-1,2,4-triazolo[1,5-a][1,3,5]triazin-5-yl-amino]ethylphenol from human adenosine A2a receptor K150A mutant expressed in COS-7 cells assessed as radioligand Bmax per mg of protein compound preincubated for 30 mins
Target sequence in this assay (P29274 whole entry, looked up): as the sequence (P29274 whole entry) above

Adenosine receptor A2a [10] = target: T1, Adenosine receptor A2a; assay: Displacement of [3H]2-[p-(2-carboxyethyl)phenyl-ethylamino]-5'-N-ethylcarboxamidoadenosine from human adenosine A2a receptor expressed in HEK293 cells assessed as radioligand binding at 1 uM preincubated for 30 mins; assay type: cell-based; in short: as §1
Target sequence in this assay (P29274 whole entry): as the sequence (P29274 whole entry) above

Ki (Adenosine receptor A2a [1]) [nM]	inhibition [2] [%]	Ki (Adenosine receptor A3) [nM]	Activity (Adenosine receptor A2a [3]) [%]	Ratio Ki (Homo sapiens [4])	Ratio Ki (Homo sapiens [5])	EC50 (Adenosine receptor A2a [6]) [nM]	Kd (Adenosine receptor A2a [7]) [nM]	Bmax (Adenosine receptor A2a [8]) [pmol]	Ki (Adenosine receptor A1) [nM]	Bmax (Adenosine receptor A2a [9]) [pmol]	Activity (Adenosine receptor A2a [10]) [%]	SMILES
4360	30	1810										CCNC(=O)[C@H]1O[C@@H](n2cnc3c(N)nc(NCCc4ccc(CCC(=O)Nc5ccc(OC(=O)CCCCN=[N+]=[N-])c([N+](=O)[O-])c5)cc4)nc32)[C@H](O)[C@@H]1O
23		207	11	9	22	2.12	2.24	1.65	500	0.2	19	CCNC(=O)[C@H]1O[C@@H](n2cnc3c(N)nc(NCCc4ccc(CCC(=O)Nc5ccc(OC(C)=O)c([N+](=O)[O-])c5)cc4)nc32)[C@H](O)[C@@H]1O
3280	37	1960										CCNC(=O)[C@H]1O[C@@H](n2cnc3c(N)nc(NCCc4ccc(CCC(=O)Nc5ccc(OC(=O)CCCC[C@@H]6SC[C@@H]7NC(=O)N[C@@H]76)c([N+](=O)[O-])c5)cc4)nc32)[C@H](O)[C@@H]1O
267		171							1890			CCNC(=O)[C@H]1O[C@@H](n2cnc3c(N)nc(NCCc4ccc(CCC(=O)Nc5ccc(O)c([N+](=O)[O-])c5)cc4)nc32)[C@H](O)[C@@H]1O
